Results: PubChem BioAssay AID489030 (Sanford-Burnham Center for Chemical Genomics, 2010)
Out of some 330,000 compounds screened, about 2,400 (0.73%) were called active. What follows is part of a selection rich in actives, with near analogues and random picks from the rest. Values without a mark were called inactive. The calls were made as follows: active = inhibition of at least 40% at 20 µM; inactive = the rest.

Target: Apoptotic protease-activating factor 1 (Homo sapiens) (UniProt O14727)
Assay: inhibitors of human Apaf-1 apoptosome, primary screen, biochemical, DEVD-Rh110 fluorescence, uHTS (AID 489030);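 also: plate controls were DMSO wells for no effect and DEVD-CHO caspase inhibitor wells for full effect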
Details: reconstituted apoptosome caspase-3 activity, at 20 µM, active compounds read high
How it was run: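 System: Apoptosome proteins | Medium: Hepes pH 7.5 with detergent and BSA | Also added: Cytochrome c trigger plus (Z-DEVD)2-Rh110 caspase-3 substrate | Incubation: 30 min compound preincubation, 50 min activation, room temperature | Detection: Rhodamine 110 fluorescence at Ex 480/Em 540 nm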

Apoptotic protease-activating factor 1 (Homo sapiens), sequence (O14727 whole entry, looked up): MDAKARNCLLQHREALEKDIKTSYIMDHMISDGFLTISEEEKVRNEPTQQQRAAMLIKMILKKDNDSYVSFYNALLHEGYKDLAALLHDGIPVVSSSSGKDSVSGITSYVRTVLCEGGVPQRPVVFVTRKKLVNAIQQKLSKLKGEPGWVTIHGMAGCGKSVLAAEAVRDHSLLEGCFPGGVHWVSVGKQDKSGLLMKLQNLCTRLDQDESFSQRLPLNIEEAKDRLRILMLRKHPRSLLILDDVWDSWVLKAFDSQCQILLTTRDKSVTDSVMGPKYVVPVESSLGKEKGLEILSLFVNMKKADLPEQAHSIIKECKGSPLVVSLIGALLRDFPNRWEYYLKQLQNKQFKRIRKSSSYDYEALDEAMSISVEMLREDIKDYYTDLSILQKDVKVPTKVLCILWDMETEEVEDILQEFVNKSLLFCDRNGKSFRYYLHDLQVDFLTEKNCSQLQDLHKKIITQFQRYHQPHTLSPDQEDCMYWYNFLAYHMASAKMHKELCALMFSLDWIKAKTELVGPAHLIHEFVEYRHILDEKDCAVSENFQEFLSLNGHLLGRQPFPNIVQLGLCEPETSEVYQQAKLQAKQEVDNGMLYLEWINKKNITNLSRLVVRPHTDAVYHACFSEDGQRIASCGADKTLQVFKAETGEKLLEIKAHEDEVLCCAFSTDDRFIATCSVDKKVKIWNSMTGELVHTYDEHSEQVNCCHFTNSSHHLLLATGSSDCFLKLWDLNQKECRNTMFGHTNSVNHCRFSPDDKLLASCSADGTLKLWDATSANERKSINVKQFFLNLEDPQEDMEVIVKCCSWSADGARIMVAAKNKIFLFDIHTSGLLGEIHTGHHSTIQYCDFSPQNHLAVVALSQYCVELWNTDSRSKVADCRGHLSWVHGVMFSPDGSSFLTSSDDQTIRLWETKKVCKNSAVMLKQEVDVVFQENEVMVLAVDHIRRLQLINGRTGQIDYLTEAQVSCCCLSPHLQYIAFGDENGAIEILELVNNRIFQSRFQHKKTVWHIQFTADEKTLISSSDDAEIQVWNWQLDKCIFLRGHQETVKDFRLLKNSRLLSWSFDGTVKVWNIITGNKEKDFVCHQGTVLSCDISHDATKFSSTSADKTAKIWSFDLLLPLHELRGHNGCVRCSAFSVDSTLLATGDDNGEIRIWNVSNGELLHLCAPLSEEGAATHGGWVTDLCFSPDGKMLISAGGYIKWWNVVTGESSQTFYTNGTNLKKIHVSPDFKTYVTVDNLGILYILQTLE

Structure (SMILES) | inhibition
CC1=NN(c2ccc(Cl)c(C(=O)O)c2)C(=O)/C1=C/c1ccc(-c2ccccc2[N+](=O)[O-])o1 | 42.9% (active)
COCC(C)OC(=O)c1c(N)n(CCCN2CCOCC2)c2nc3ccccc3nc12 (stereo not drawn) | 50.9% (active)
COc1ccc(-c2sc3ccccc3c2-c2ccc(OCCN3CCOCC3)cc2)cc1 | 15.7%
COc1ccc(S(=O)(=O)N(C)C[C@@H]2Oc3ccc(NS(=O)(=O)c4cn(C)cn4)cc3C(=O)N([C@@H](C)CO)C[C@@H]2C)cc1 | 5.38%
Cc1cc(C)cc(OCC(=O)Nc2ccc(N3CCOCC3)cc2N2CCOCC2)c1 | 21.9%
C#CCOCCOCCOCCNc1nc(N2CCN(C(=O)[C@H](CCC(=O)O)n3cc(C(N)CO)nn3)CC2)nc(N2CCN(C(=O)[C@H](CCCCN)n3cc(C(N)CC(C)C)nn3)CC2)n1 (stereo partly drawn) | 2.63%
CC(C)[C@@H]1COC(c2cccc(C3=N[C@H](C(C)C)CO3)c2)=N1 | 9.42%
Cc1cc(=O)cc(C)[nH]1 | -15%
O=C(/C=C/c1ccc([N+](=O)[O-])cc1)NCCSCc1ccco1 | -3.53%
COc1cc(NC(=O)CCS(=O)(=O)c2ccc3c(c2)oc(=O)n3C)cc(OC)c1 | -0.825%
COc1ccccc1CN1CCNC(=O)C1CC(=O)N(C)CC1CCOCC1 (stereo not drawn) | 4.54%
O=C(COc1ccc(S(=O)(=O)NCCc2ccccc2)cc1)N1CCCC1 | -10.1%
COC(=O)c1ccc(S(=O)(=O)N2CCC(c3nc4ccccc4o3)CC2)cc1 | -25.7%
COc1cccc(OCc2nnc3n2N=C(c2ccccc2)C(CC(=O)O)S3)c1 (stereo not drawn) | -0.294%
O=C(c1cnccn1)N1CCN(S(=O)(=O)c2cccc(Cl)c2)CC1 | -4.31%
COc1ccc(N2CCN(c3ccc([N+](=O)[O-])nc3)CC2)cc1 | -5.77%
COc1cccc(-c2sc3ccc(OC)cc3c2-c2ccc(OCCN3CCCCC3)cc2)c1 | 61.8% (active)
Cc1cccc(OCCNC(=O)CSc2ccc(C(F)(F)F)cc2[N+](=O)[O-])c1 | 15.2%
CC(C)(C)NC(=O)CSC(=Nc1ccccc1F)NC#N | -0.507%
COc1ccc(/C=C2/C(=O)OCc3cc(OC)c(OC)cc32)c(OC)c1 | 6.28%
CCOC(=O)N1CCC(NC(=O)C(C)n2c3ccccc3c3cnn(C)c(=O)c32)CC1 (stereo not drawn) | 44.6% (active)
O=C(NC1CCCC1)C(c1c(F)cccc1Cl)N(C(=O)c1csnn1)C1CC1 (stereo not drawn) | 6.38%

Structure (SMILES) | inhibition
c1ccc(-n2nc3ccccc3n2)cc1 | 2.62%
O=C(Nc1cccnc1Cl)c1cc(-c2cccc(Cl)c2)on1 | 3.02%
CC(C)OCCCNC(=O)CN1C(=O)/C(=C/c2ccccc2F)Oc2ccccc21 | 11%
CC(CN1CCOCC1)OC(=O)c1ccc(C(C)(C)C)cc1 (stereo not drawn) | 15.5%
C=CCn1c(N)c(C(=O)OCC(C)C)c2nc3ccccc3nc21 | 54.1% (active)
CCN(CC)CCn1c(N)c(S(=O)(=O)c2ccccc2)c2nc3ccccc3nc21 | 12%
O=S(=O)(c1cccc(C(F)(F)F)c1)N1CCN(c2cnccn2)CC1 | -23.4%
CC(=O)OC(COc1ccc(F)cc1)Cn1cnc2ccccc21 (stereo not drawn) | 17.3%
COc1cc(OC)cc(-c2sc3ccc(OC)cc3c2-c2ccc3cc[nH]c3c2)c1 | 7.8%
CC(C)(C)NC(=O)CN(C(=O)c1csnn1)c1ccccc1-c1ccccc1 | -0.459%
CN(CC(=O)NC1CCCC1)S(=O)(=O)c1cnc[nH]1 | -3.15%
O=C(Cn1nc(CNc2ccc(Cl)cc2)[n+]2c1CCCCC2)c1ccc(Cl)cc1 | 15.2%
Cc1nnc(Sc2nc3c(c(=O)[nH]c(=O)n3C)n2Cc2ccccc2)s1 | 21%
O=C(CC1N=C2c3ccccc3N=C(SCc3ccccc3Cl)N2C1=O)NCc1ccco1 (stereo not drawn) | 21.1%
Cc1ccc(/C=C(\C#N)C(=O)Nc2cccc3ncccc23)o1 | -6.14%
CCCCCCCCCCOC(=O)Cn1c(COc2ccc(C)cc2)[n+](C)c2ccccc21 | 77.7% (active)
CC(=O)c1c(C)[nH]c(C(=O)OCC(=O)NCCC(C)C)c1C | -7.2%
C#CCOCCOCCOCCNc1nc(N2CCN(C(=O)CCCCCCCCCCNC(=O)[C@H](CCCCN)n3cc(C)nn3)CC2)nc(N2CCN(C(=O)CCCCCCCCCCNC(=O)[C@H](CO)n3cc(CCCSC)nn3)CC2)n1 | 59.7% (active)
O=C(c1snnc1-c1ccccc1)N1CCOCC1 | -11.7%
CCC(CO)Oc1cc(NCc2ccccc2)c2ncn(C3CCCC3)c2c1 (stereo not drawn) | 32.6%
CCOc1ccc(Br)cc1S(=O)(=O)Nc1ccc(S(=O)(=O)Nc2cc(C)on2)cc1 | 9.47%
Cc1ccc(S(=O)(=O)N2CCN(C(=O)Cn3c(=O)cnc4ccccc43)CC2)c(C)c1 | -0.646%

Structure (SMILES) | inhibition
Cc1ccc2c(c1)C1CN(C)CCC1N2S(=O)(=O)c1ccc(Oc2ccc([N+](=O)[O-])cc2)cc1 (stereo not drawn) | 59.9% (active)
COc1ccccc1N1CCN(C(=O)CSc2ncnc3c2cnn3-c2ccc(C)c(C)c2)CC1 | -2.97%
CC(=O)OCC(COC(C)=O)OC(C)=O | 6.7%
Cc1cnc(NC(=O)c2ccccn2)s1 | -31.2%
CCCCc1nc2cc(C(=O)N3CCCCC3CCO)ccc2o1 (stereo not drawn) | 5.2%
O=C(O/N=C(/c1ccccc1)c1ccncc1)c1ccccc1[N+](=O)[O-] | -9.34%
CCOC(=O)c1ccc(NC(=O)Cn2cnc3cc(C)c(C)cc32)cc1 | -0.083%
COc1cnc(SCc2ccc(Cl)c(Cl)c2)nc1Cl | 0.38%
CCN1C(=O)c2cccc3c(N)ccc1c23 | 97.1% (active)
Cc1cc(C)c(NC(=S)N2CCCC2C(=O)O)c(C)c1 (stereo not drawn) | -0.801%
Cc1nn2cc(-c3ccc(Cl)cc3)cnc2c1Br | -6.41%
Cc1c(C)n(Cc2ccc(Cl)cc2)c2ccc(C(=O)NCCCN3CCOCC3)cc12 | 25.9%
CCc1nc(C)cn1S(=O)(=O)c1cc([N+](=O)[O-])ccc1Cl | 2.1%
O=C(NCc1cccs1)c1cc(-c2ccccn2)nc2ccc(Br)cc12 | 5.9%
CCOc1ccc(N2CC(C(=O)N/N=C/c3sccc3C)CC2=O)cc1 (stereo not drawn) | -13.2%
Cc1oc2c(c1C(=O)N1CCOCC1)C(=O)c1ccccc1C2=O | 65.9% (active)
COC(=O)c1ccc(COC(=O)C2CCN(S(=O)(=O)c3c(Cl)cccc3Cl)CC2)o1 | 0.83%
CCC(=O)Nc1c(S(=O)(=O)c2ccccc2)c2nc3ccccc3nc2n1Cc1ccccc1 | 49.2% (active)
Cc1ccc(NC(=O)CN(C)C(=O)Cn2nnc(-c3ccccc3)n2)cc1 | 8.51%
CCOC(=O)c1ccc(Nc2cc3ccccc3c(=O)[nH]2)cc1 | 92.5% (active)
Cc1ccc(-c2nc(-c3cccnc3)sc2CC(=O)Nc2ccc(C)c(Cl)c2)cc1 | 19%
O=C(Nc1cccc(-c2cccc(Cl)c2)c1)C1CCN(C2CCC2)CC1 | 25.3%

Structure (SMILES) | inhibition
CCN1C(=O)N[C@@H](CCc2ccccc2)C(C(=O)OC)=C1C | 17.6%
COc1ccc(C2C(C#N)=C(N)Oc3cc(N)ccc32)cc1OC (stereo not drawn) | -6.32%
NS(=O)(=O)c1ccc(N2C(=O)C3C4CC(C(Br)C4Br)C3C2=O)cc1 (stereo not drawn) | 4.73%
CC(C)OC(=O)C(C#N)c1nc2ccccc2nc1N1CCN(Cc2ccccc2)CC1 (stereo not drawn) | 10.2%
CCCCc1nnc(NC(=O)CSc2nc(N)cc(=O)[nH]2)s1 | 20.3%
COC(=O)Cc1csc(/N=C/c2c(O)n(-c3cccc(C(F)(F)F)c3)c(=O)c3ccccc23)n1 | -1.6%
CC1COc2ccccc2N1S(=O)(=O)c1ccccc1 (stereo not drawn) | 11.7%
CC1CC(=S)Nc2ccccc2N1Cc1ccccc1 (stereo not drawn) | 41.4% (active)
Cc1[nH][nH]c(=O)c1C(c1ccc(-c2ccc(Cl)cc2)o1)c1c(C)[nH][nH]c1=O | 85.8% (active)
Oc1ccc(/C=N/N(Cc2ccccc2)c2ccccc2)cc1 | 8.85%
Cc1cccc(/C(N)=N/OC(=O)c2ccccc2Cl)c1 | 11.3%
CN(C)c1ccnc(Oc2ccc(F)cc2)c1C#N | -5.43%
CC1CCc2[nH]c3ccc(C(=O)N(C)CC(=O)Nc4cccc(F)c4)cc3c2C1 (stereo not drawn) | 20.4%
O=C(CN1CCCCCC1)Nc1c(Cl)cc(Cl)cc1Cl | -0.605%
CCOc1c2ccc(C(=O)NC3CCCc4ccccc43)cc2nn1CC (stereo not drawn) | 5.11%
COc1ccc(C(=O)NNc2cc(C)nc(NNC(=O)c3ccc(OC)cc3)n2)cc1 | 8.09%
O=C1CSc2ccc(C(=O)NCc3ccccn3)cc2N1 | -4.15%
CCN1C[C@@H]2[C@@H]3C(=O)N(Cc4ccccc4)C(=O)[C@@H]3[C@](Cc3ccccc3)(C(=O)OC)N2C1=NC1CCCCC1 | 41.2% (active)
Cc1ccc(NC(=O)C(C)c2cccc(C(=O)c3ccccc3)c2)cc1 (stereo not drawn) | -10.9%
C=CC(=O)OCCOCCOCCOCCOC(=O)C=C | -5.63%
Cc1cc(N2CCCC2)ccc1NC(=O)COc1ccc(Cl)cc1 | 62.2% (active)
COc1ccc(C(CNC(=O)c2ccc(S(=O)(=O)Nc3ccccc3F)cc2)N(C)C)cc1 (stereo not drawn) | 56.5% (active)
